Assay results of several laboratories.
Lines come from different studies, so protocols differ.
HDAC8: Histone deacetylase 8 (HDAC8, Homo sapiens, UniProt Q9BY41)
TACR2: Substance-K receptor (TACR2, Homo sapiens, UniProt P21452)
ALOX5: Polyunsaturated fatty acid 5-lipoxygenase (ALOX5, Homo sapiens, UniProt P09917)

O=c1cc(-c2ccc(O)c(O)c2)oc2cc(O)cc(O)c12
inhibition (HDAC8; enzyme activity, inhibitor; 10 µM): 67.2%

CCN1CCN(Cc2ccc(NC(=O)c3ccc(C)c(/C=C/c4cnc5[nH]ccc5c4OC)c3)cc2C(F)(F)F)CC1
inhibition (Mitogen-activated protein kinase kinase kinase 4 (MAP3K4, Homo sapiens, UniProt Q9Y6R4); target engagement in cells, inhibitor, chemoproteomics; A-375; 50 nM): -0.65%

Oc1cccc(Nc2nc(-c3ccc(F)cc3F)cs2)c1
inhibition (TACR2; cell-free assay; 10 µM): 31.5%

CC1(C)CC[C@]2(C)CC[C@]3(C)[C@H]4CC=C5[C@@H](CC[C@H](O)C5(C)C)[C@]4(C)CC[C@@]3(C)[C@@H]2C1
inhibition (HDAC8; enzyme activity, inhibitor; 10 µM): 44.8%

CCCNc1nc2ccccc2n1Cc1ccc(Cl)cc1
inhibition (5-hydroxytryptamine receptor 1D (HTR1D, Homo sapiens, UniProt P28221); cell-free assay; 10 µM): -20.3%

O=C(c1ccc(F)cc1)N(Cc1ccccc1)C1CCCCC1
inhibition (Mu-type opioid receptor (OPRM1, Homo sapiens, UniProt P35372); ligand displacement; 10 µM): 6%

CC(=O)O[C@@H]1c2c(ccc3ccc(=O)oc23)OC(C)(C)[C@@H]1OC(=O)C1(C)OC1C (stereo partly shown)
inhibition (HDAC8; enzyme activity, inhibitor; 10 µM): 43.5%

Cc1occ(O)c(=O)c1C(=O)O
inhibition (ALOX5; enzyme activity, inhibitor, fluorescence; 1 mM): > 70%

O=c1c(O[C@@H]2O[C@H](CO)[C@@H](O)[C@H](O)[C@H]2O)c(-c2ccc(O)cc2)oc2cc(O)cc(O)c12
inhibition (HDAC8; enzyme activity, inhibitor; 10 µM): 14.8%

COc1cc(NC(C)=O)c(Cl)cc1C(=O)Nc1nccs1
inhibition (TACR2; cell-free assay; 10 µM): 20%

CN(C)C1CCN(CC#Cc2nn(C3CCCC3)c3nc(NCc4ccccc4)ncc23)C1 (stereo not shown)
inhibition (G protein-coupled receptor kinase 4 (GRK4, Homo sapiens, UniProt P32298); enzyme activity, inhibitor, FRET; 0.1 µM): 7%

C/C=C(/C)C(=O)O[C@@H]1[C@H](OC(C)=O)c2c(ccc3ccc(=O)oc23)OC1(C)C
inhibition (HDAC8; enzyme activity, inhibitor; 10 µM): 40.9%

CCn1ccc(=S)c(O)c1C
inhibition (ALOX5; enzyme activity, inhibitor, fluorescence; 1 mM): > 70%

O=C1N=C(N2CCCCN2)S/C1=C\c1ccc(F)cc1O
inhibition (TACR2; ligand displacement, radioligand; 10 µM): < 10%

Cc1occc(=S)c1O
inhibition (ALOX5; enzyme activity, inhibitor, fluorescence; 1 mM): > 70%

CCOC(=O)C1=C(C)NC(c2ccccc2)=C(C(=O)OCc2ccccc2)C1C#Cc1ccccc1 (stereo not shown)
inhibition (Adenosine receptor A3 (Mus musculus, UniProt Q61618); ligand displacement, radioligand; 10 µM, cell membranes): 32%
